Experimental data pooled from the literature.
Compare with care: the assays were run in different laboratories.
Target: Cytochrome P450 1A2 (CYP1A2, Homo sapiens, UniProt P05177)
Read-out: enzyme activity
Action: inhibitor

SMILES	method	species	medium	time	pH	endpoint	value
COc1ccc2c(Cc3ccccc3F)c3[n+](cc2c1OC)CCc1cc2c(cc1-3)OCO2	–	–	–	–	–	IC50	> 10 µM
CC(CN1c2ccccc2Sc2ccccc21)N(C)C (stereo not drawn)	fluorescence	–	–	–	–	IC50	1 µM
NS(=O)(=O)NCCNc1nonc1C(=NO)Nc1ccc(F)c(Br)c1	fluorescence	–	–	–	–	IC50	> 10 µM
Cc1ccc2nc(-c3ccccc3)c(CNc3ccc(F)cc3)n2c1	–	–	–	–	–	IC50	1.8 µM
C#Cc1ccc2cc(-c3ccccc3)c(=O)oc2c1	–	–	–	6 min	pH 7.6	Ki	2970 nM
N#Cc1ccnc(Oc2nn([C@H]3C[C@H](F)C3)c3ncnc(N)c23)c1	–	human	liver microsomes	10 min	–	IC50	20.8 µM
C#Cc1ccc2c(=O)cc(-c3ccccc3)oc2c1	–	–	–	6 min	pH 7.6	Ki	520 nM
C=CC(=O)Nc1cc(Nc2nccc(Nc3cc(Cl)c(F)cc3C(C)(C)O)n2)c(OC)cc1N1CC[C@@H](N(C)C)C1	–	human	liver microsomes	–	–	IC50	> 30 µM
COc1ccc2[nH]c([S+]([O-])Cc3ncc(C)c(OC)c3C)nc2c1 (stereo not drawn)	fluorescence	–	–	–	–	IC50	112 µM
CCn1c(C(=O)N(C2CC2)C2CC2)cc2c3c(ncn3C)c(Nc3cc(C)n(C)n3)nc21	–	human	liver microsomes	–	–	Ki	600 nM
COc1ccc2c(Cc3ccccc3F)c3n(c(=O)c2c1OC)CCc1cc2c(cc1-3)OCO2	–	–	–	–	–	IC50	> 10 µM
C[C@H]1CN(c2n[nH]c3nc(N[C@H]4CC[C@H](NS(=O)(=O)CCC(F)(F)F)CC4)ncc23)CCO1	–	–	–	–	–	IC50	> 100 µM
